Data as given in ChEMBL document CHEMBL2086372 (ACS Med Chem Lett, 2012).
Calls of active or inactive are those of the source. The calls are words filed in the database; no cut-off is given here.

Tests used:
[1] = molecular target: T1, Alpha-2C adrenergic receptor (Homo sapiens) (UniProt P18825); test: Agonist activity at human alpha2C adrenoceptor expressed in CHO cells assessed as extracellular acidification measured after 4 mins by cytosensor microphysiometric analysis relative to control; type: functional, cell-based
T1 sequence (whole entry): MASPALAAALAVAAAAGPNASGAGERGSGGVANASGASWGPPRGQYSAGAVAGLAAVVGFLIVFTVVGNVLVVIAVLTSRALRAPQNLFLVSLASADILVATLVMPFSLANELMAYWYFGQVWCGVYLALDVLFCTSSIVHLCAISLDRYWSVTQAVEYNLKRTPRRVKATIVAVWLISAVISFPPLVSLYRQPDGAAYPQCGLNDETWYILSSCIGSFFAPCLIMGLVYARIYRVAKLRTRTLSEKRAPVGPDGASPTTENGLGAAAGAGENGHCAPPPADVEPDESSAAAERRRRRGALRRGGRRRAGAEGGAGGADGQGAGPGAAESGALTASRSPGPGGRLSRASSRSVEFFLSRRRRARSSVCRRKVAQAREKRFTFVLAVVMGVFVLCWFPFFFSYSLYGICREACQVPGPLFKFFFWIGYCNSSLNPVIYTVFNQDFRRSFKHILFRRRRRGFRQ
Method in brief: (§1)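 Binding and functional assays run on CHO cells expressing recombinant human α2-AR subtypes. Functional read-outs are agonist potency (pEC50) with intrinsic activity (ia), or antagonist pKb. Affinity is reported as pKi. Values are means ± SEMs of 3–6 separate experiments.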

[2] = molecular target: T2, Alpha-2B adrenergic receptor (Homo sapiens) (UniProt P18089); conditions: CHO
T2 sequence (whole entry): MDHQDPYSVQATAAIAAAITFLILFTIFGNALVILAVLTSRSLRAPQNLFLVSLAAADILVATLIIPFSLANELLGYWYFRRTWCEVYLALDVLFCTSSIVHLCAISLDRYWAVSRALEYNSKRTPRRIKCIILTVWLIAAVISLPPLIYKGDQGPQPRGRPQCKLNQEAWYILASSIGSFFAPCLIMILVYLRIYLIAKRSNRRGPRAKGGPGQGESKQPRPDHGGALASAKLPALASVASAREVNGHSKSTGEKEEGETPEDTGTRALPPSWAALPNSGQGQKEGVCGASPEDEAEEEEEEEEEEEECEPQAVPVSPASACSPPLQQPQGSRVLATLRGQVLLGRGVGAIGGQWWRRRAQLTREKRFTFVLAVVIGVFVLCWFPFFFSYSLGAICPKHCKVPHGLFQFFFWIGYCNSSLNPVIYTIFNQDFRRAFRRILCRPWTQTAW

[3] = molecular target: T3, 5-hydroxytryptamine receptor 1A (Homo sapiens) (UniProt P08908); conditions: HeLa
T3 sequence (whole entry): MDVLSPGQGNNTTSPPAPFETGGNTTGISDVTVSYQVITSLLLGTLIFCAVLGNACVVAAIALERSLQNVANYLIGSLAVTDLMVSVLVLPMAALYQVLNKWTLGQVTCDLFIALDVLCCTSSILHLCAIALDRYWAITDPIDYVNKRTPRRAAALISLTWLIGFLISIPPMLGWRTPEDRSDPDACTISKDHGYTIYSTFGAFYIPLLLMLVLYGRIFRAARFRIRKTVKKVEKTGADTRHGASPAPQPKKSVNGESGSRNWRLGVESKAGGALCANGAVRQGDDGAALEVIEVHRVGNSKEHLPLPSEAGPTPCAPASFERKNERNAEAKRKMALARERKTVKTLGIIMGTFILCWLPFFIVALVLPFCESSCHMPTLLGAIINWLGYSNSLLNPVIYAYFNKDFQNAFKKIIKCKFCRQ

[4] = molecular target: T4, Alpha-2A adrenergic receptor (Homo sapiens) (UniProt P08913); conditions: CHO
T4 sequence (whole entry): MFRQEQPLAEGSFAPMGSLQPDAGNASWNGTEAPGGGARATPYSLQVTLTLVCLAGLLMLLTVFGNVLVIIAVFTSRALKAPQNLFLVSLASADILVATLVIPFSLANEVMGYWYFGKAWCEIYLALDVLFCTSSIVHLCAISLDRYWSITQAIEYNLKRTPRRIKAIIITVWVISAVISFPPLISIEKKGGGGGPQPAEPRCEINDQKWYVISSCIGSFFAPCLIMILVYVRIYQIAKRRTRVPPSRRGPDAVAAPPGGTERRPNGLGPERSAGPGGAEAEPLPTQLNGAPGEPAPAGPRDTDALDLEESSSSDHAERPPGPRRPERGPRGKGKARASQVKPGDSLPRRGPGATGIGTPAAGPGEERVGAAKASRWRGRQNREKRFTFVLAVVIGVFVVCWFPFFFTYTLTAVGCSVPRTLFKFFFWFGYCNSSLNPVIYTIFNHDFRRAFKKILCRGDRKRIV

[5] = molecular target: T5, 5-hydroxytryptamine receptor 1A (Homo sapiens, UniProt P08908); test: Displacement of [3H]8-OH-DPAT from human 5HT1A receptor expressed in HeLa cells after 30 mins; type: cell-based
T5 sequence (P08908 whole entry): T3 sequence (whole entry)
Method in brief: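 pKi is derived from displacement of [3H]-8-OH-DPAT binding at human cloned 5-HT1A receptor. Values are means ± SEMs of 3–6 separate experiments.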

Mus musculus [6] = test: Antidepressant activity in CD1 mouse assessed as decrease in immobility time at 0.025 mg/kg, ip administered 15 mins prior to coadministration with yohimbine measured after 15 mins by forced swim test relative to vehicle-treated control; type: functional, organism-based; set-up: dose 0.025 mg/kg
Method in brief: (§2)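 Forced swimming test in mice using 0.025 mg/kg ip test dose. It was combined with the 5-HT1A antagonist WAY 100635 (0.1 mg/kg, sc) or with the α2 antagonist yohimbine (1.250 mg/kg, ip). Each antagonist was also given alone. Immobility time is the read-out, given as means ± SEMs of 7–8 animals.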

Mus musculus [7] = test: Antidepressant activity in CD1 mouse assessed as decrease in immobility time at 0.025 mg/kg, ip administered 30 mins prior to coadministration with WAY100635 measured after 15 mins by forced swim test relative to vehicle-treated control; type: functional, organism-based; set-up: dose 0.025 mg/kg; method in brief: as §2
Mus musculus [8] = test: Antidepressant activity in CD1 mouse assessed as decrease in immobility time at 20 mg/kg, ip after 15 mins by forced swim test relative to vehicle-treated control; type: functional, organism-based; set-up: dose 20 mg/kg
Method in brief: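 Mouse forced swimming test with immobility time as the read-out. Single ip doses were 0.012, 0.025, 0.05, 0.2 or 0.5 mg/kg, with fluoxetine 20 mg/kg ip as reference. Results are compared against vehicle-treated mice and given as means ± SEMs of 8–9 animals.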

Mus musculus [9] = test: Effect on morphine-dependence in CD1 mouse assessed as decrease in naloxone-precipitated forepaw tremors at 0.025 mg/kg, ip administered chronically 15 mins prior to each morphine challenge relative to vehicle-treated control; type: functional, organism-based; set-up: dose 0.025 mg/kg
Method in brief: (§3)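 Acquisition of morphine dependence in mice, tested with repeated ip dosing (racemate 0.05 mg/kg, enantiomers 0.025 mg/kg). Withdrawal was precipitated by naloxone. Scored signs were jumping frequency and somatic signs (rearing, forepaw tremors, teeth chatter). Groups were compared with vehicle and with the morphine group.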

Mus musculus [10] = test: Effect on morphine-dependence in CD1 mouse assessed as decrease in naloxone-precipitated rearing at 0.025 mg/kg, ip administered chronically 15 mins prior to each morphine challenge relative to vehicle-treated control; type: functional, organism-based; set-up: dose 0.025 mg/kg; method in brief: as §3
[11] = molecular target: T6, Alpha-2A adrenergic receptor (Homo sapiens, UniProt P08913); test: Displacement of [3H]RX821002 from human alpha2A adrenoceptor expressed in CHO cells after 30 mins by scintillation counting; type: cell-based; method in brief: as §1
T6 sequence (P08913 whole entry): T4 sequence (whole entry)

Mus musculus [12] = test: Effect on morphine-dependence in CD1 mouse assessed as decrease in naloxone-precipitated forepaw tremors at 0.025 mg/kg, ip administered acutely 15 mins prior to naloxone challenge relative to vehicle-treated control; type: functional, organism-based; set-up: dose 0.025 mg/kg
Method in brief: as §3, with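 “Expression” for “Acquisition”, “a single acute” for “repeated”, “dose” for “dosing”, “naloxone in control and morphine-treated mice.” for “naloxone.”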

[13] = molecular target: T7, Alpha-2B adrenergic receptor (Homo sapiens, UniProt P18089); test: Agonist activity at human alpha2B adrenoceptor expressed in CHO cells assessed as extracellular acidification measured after 4 mins by cytosensor microphysiometric analysis
T7 sequence (P18089 whole entry): T2 sequence (whole entry)

Mus musculus [14] = test: Effect on morphine-dependence in CD1 mouse assessed as decrease in naloxone-precipitated jumping at 0.025 mg/kg, ip administered acutely 15 mins prior to naloxone challenge relative to vehicle-treated control; type: functional, organism-based; set-up: dose 0.025 mg/kg
Method in brief: as §3, with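 “Expression” for “Acquisition”, “a single acute” for “repeated”, “dose” for “dosing”, “naloxone in control and morphine-treated mice.” for “naloxone.”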

Mus musculus [15] = test: Effect on morphine-dependence in CD1 mouse assessed as decrease in naloxone-precipitated teeth chatter at 0.025 mg/kg, ip administered acutely 15 mins prior to naloxone challenge relative to vehicle-treated control; type: functional, organism-based; set-up: dose 0.025 mg/kg
Method in brief: as §3, with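 “Expression” for “Acquisition”, “a single acute” for “repeated”, “dose” for “dosing”, “naloxone in control and morphine-treated mice.” for “naloxone.”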

[16] = molecular target: T8, Alpha-2C adrenergic receptor (Homo sapiens, UniProt P18825); test: Displacement of [3H]RX821002 from human alpha2C adrenoceptor expressed in CHO cells after 30 mins by scintillation counting; type: cell-based; method in brief: as §1
T8 sequence (P18825 whole entry): T1 sequence (whole entry)

[17] = molecular target: T8, Alpha-2C adrenergic receptor; test: Agonist activity at human alpha2C adrenoceptor expressed in CHO cells assessed as extracellular acidification measured after 4 mins by cytosensor microphysiometric analysis; type: functional, cell-based; method in brief: as §1
[18] = molecular target: T7, Alpha-2B adrenergic receptor; test: Displacement of [3H]RX821002 from human alpha2B adrenoceptor expressed in CHO cells after 30 mins by scintillation counting; type: cell-based; method in brief: as §1
Mus musculus [19] = test: Effect on morphine-dependence in CD1 mouse assessed as decrease in naloxone-precipitated teeth chatter at 0.025 mg/kg, ip administered chronically 15 mins prior to each morphine challenge relative to vehicle-treated control; type: functional, organism-based; set-up: dose 0.025 mg/kg; method in brief: as §3
Mus musculus [20] = test: Effect on morphine-dependence in CD1 mouse assessed as decrease in naloxone-precipitated jumping at 0.025 mg/kg, ip administered chronically 15 mins prior to each morphine challenge relative to vehicle-treated control; type: functional, organism-based; set-up: dose 0.025 mg/kg; method in brief: as §3
Mus musculus [21] = test: Effect on morphine-dependence in CD1 mouse assessed as decrease in naloxone-precipitated rearing at 0.025 mg/kg, ip administered acutely 15 mins prior to naloxone challenge relative to vehicle-treated control; type: functional, organism-based; set-up: dose 0.025 mg/kg
Method in brief: as §3, with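 “Expression” for “Acquisition”, “a single acute” for “repeated”, “dose” for “dosing”, “naloxone in control and morphine-treated mice.” for “naloxone.”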

| Structure (SMILES) | Intrinsic activity [1] | pD2 [3] | pKb [4] | Ki [5] [µM] | Activity (Mus musculus [6]) | Activity (Mus musculus [7]) | also measured |
| --- | --- | --- | --- | --- | --- | --- | --- |
| C=CCc1ccccc1O[C@H](C)C1=NCCN1 | 0.5 | < 5 | 7.4 | > 10 |  |  | pEC50 [2]: inactive |
| C=CCc1ccccc1O[C@@H](C)C1=NCCN1 | 0.9 | 7.19 | 7.8 | 0.0355 | inactive | inactive |  |
| CNCCC(Oc1ccc(C(F)(F)F)cc1)c1ccccc1 (stereo not given) |  |  |  |  |  |  | Activity (Mus musculus [8]): Active |
| C[C@H](Oc1ccccc1CC1CC1)C1=NCCN1 | 0.85 |  |  | 0.00575 | inactive | inactive | Activity (Mus musculus [9]): Active; Activity (Mus musculus [10]): Active; Ki [11]: 0.0417 µM; Activity (Mus musculus [12]): Active; EC50 [13]: 1.58 µM; Activity (Mus musculus [14]): Active; Activity (Mus musculus [15]): Active; Ki [16]: 0.275 µM; EC50 [17]: 0.002 µM; Ki [18]: 0.407 µM; Activity (Mus musculus [19]): Active; Activity (Mus musculus [20]): Active; Activity (Mus musculus [21]): Active |
| CC(Oc1c(Cl)cccc1Cl)C1=NCCN1 (stereo not given) [LOFEXIDINE] |  |  |  | 0.126 |  |  |  |
